Laboratory results as given in ChEMBL document CHEMBL1128530, “Alpha- and beta-adrenoceptors: from the gene to the clinic. 1. Molecular biology and adrenoceptor subclassification” (J Med Chem, 1995).

Key:
[1] = biological target: T1, Alpha-1D adrenergic receptor (Homo sapiens, UniProt P25100); assay: Binding affinity against Alpha-1D adrenergic receptor, from human clones.
T1 sequence (P25100 whole entry): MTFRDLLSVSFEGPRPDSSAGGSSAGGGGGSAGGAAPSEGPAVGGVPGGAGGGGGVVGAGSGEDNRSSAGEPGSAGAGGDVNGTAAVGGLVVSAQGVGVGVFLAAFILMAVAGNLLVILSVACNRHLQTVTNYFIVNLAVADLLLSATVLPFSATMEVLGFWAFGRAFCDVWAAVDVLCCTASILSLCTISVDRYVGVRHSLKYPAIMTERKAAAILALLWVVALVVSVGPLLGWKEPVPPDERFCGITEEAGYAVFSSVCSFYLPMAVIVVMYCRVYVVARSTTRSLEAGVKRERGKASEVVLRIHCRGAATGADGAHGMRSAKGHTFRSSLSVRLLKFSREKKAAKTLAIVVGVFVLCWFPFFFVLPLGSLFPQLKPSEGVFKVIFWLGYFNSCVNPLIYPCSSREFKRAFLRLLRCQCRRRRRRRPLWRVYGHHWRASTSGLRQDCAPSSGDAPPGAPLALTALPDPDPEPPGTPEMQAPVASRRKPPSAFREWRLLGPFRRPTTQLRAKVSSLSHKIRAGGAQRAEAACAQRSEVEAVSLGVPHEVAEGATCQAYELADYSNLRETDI

[2] = biological target: T2, Alpha-2A adrenergic receptor (Homo sapiens, UniProt P08913); assay: The compound was tested for binding affinity against Alpha-2A adrenergic receptor from human clones.
T2 sequence (P08913 whole entry): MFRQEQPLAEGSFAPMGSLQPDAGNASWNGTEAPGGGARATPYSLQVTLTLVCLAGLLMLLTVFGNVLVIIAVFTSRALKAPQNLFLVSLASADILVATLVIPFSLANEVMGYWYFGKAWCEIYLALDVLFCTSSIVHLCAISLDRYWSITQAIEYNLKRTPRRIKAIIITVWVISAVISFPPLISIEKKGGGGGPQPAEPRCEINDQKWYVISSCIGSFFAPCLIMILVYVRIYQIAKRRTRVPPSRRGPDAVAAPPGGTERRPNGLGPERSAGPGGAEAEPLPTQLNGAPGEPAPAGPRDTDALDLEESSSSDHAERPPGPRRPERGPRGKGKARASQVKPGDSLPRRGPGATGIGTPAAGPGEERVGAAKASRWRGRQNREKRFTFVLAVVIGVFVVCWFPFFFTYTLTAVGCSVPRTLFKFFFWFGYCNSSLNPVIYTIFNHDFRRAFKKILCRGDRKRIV
How it was run: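 Human α2A-adrenoceptor clone expressed in CHO cells; radioligand binding read out as Ki (nM).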

[3] = biological target: T3, Alpha-1B adrenergic receptor (Homo sapiens, UniProt P35368); assay: The compound was tested for binding affinity against Alpha-1B adrenergic receptor, from human clones.
T3 sequence (P35368 whole entry): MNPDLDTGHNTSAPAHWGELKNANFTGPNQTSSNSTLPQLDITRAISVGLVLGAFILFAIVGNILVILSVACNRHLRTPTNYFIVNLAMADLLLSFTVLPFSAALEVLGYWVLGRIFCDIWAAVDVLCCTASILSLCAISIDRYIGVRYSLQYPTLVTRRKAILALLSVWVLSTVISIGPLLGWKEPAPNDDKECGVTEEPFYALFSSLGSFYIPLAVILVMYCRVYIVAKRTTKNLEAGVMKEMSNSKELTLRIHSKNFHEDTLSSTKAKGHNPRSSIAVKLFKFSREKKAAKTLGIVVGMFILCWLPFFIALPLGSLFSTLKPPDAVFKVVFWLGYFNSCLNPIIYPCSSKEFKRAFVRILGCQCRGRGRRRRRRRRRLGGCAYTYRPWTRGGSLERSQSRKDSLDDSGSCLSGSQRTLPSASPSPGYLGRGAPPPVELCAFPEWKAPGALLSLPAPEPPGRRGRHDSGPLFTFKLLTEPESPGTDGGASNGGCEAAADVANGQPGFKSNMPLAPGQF

[4] = biological target: Alpha-1B adrenergic receptor (Rattus norvegicus, UniProt P15823); assay: Overall binding displacement in tissues containing only the Alpha-1B adrenergic receptor (rat spleen, rat liver); assay type: tissue-based
[5] = biological target: T4, Alpha-1A adrenergic receptor (Homo sapiens, UniProt P35348); assay: Binding affinity against Alpha-1A adrenergic receptor from human clone
T4 sequence (P35348 whole entry): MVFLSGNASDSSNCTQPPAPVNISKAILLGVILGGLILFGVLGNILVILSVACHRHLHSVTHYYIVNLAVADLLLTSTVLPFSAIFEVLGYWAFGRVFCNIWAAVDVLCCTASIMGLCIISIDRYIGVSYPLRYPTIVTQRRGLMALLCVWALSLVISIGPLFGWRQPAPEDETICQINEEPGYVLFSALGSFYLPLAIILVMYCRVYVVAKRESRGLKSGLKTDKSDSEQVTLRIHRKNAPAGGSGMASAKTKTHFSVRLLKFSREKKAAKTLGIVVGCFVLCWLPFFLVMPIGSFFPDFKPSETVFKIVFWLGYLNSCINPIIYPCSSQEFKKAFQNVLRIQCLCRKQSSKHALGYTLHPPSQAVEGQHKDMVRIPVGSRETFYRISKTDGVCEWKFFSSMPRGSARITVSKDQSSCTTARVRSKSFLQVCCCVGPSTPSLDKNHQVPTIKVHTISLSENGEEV

[6] = biological target: T5, Alpha-2A adrenergic receptor (Rattus norvegicus, UniProt P22909); assay: The compound was tested for binding affinity against alpha-2d-adrenoceptor, from rat clones.
T5 sequence (P22909 whole entry): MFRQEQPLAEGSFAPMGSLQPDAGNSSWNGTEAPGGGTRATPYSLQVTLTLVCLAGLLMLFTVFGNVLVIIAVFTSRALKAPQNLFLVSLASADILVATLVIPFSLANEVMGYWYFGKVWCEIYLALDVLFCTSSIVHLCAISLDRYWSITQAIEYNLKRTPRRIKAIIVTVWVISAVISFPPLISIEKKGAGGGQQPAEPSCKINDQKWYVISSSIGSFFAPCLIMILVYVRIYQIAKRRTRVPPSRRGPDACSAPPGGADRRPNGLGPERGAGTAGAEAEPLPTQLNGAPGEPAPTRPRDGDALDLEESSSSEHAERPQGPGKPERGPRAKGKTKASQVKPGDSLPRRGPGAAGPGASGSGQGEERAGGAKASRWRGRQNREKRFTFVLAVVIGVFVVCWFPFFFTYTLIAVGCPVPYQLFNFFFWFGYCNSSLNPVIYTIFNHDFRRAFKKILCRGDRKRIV

Sequence of Alpha-1B adrenergic receptor (Rattus norvegicus, UniProt P15823) (P15823 whole entry, looked up): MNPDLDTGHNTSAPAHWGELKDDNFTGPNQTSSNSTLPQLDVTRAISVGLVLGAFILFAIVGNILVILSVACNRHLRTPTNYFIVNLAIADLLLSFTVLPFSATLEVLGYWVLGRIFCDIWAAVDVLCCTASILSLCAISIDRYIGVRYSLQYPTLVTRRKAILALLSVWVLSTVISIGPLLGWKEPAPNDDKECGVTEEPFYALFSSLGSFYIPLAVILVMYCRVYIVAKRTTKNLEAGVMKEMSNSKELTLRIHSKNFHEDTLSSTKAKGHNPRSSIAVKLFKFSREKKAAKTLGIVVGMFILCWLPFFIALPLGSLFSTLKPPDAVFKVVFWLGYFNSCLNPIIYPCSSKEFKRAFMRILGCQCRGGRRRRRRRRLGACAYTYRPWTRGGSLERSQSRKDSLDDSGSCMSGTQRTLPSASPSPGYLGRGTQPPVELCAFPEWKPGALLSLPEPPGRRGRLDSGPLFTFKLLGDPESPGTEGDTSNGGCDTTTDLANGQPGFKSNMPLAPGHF

O=C(NC1CCN(CCc2c[nH]c3ccccc23)CC1)c1ccccc1 [INDORAMIN]
Ki [1]: 110 nM
Ki [2]: 2240 nM
Ki [3]: 29 nM

COc1ccccc1N1CCN(CCCNc2c(C)c(=O)n(C)c(=O)n2C)CC1
Ki [1]: 21 nM
Ki [2]: 612 nM
Ki [4]: 96 nM
Ki [3]: 92 nM

COc1cccc(OC)c1OCCNCC1COc2ccccc2O1 (centres undefined)
Ki [5]: 0.37 nM
Ki [6]: 46 nM
